# ChEMBL document CHEMBL1153546, “Pharmacokinetics of telbivudine in subjects with various degrees of renal impairment” (Antimicrob Agents Chemother, 2007)
# Columns and labels:
# [1] = Mean cumulative urine excretion level in human with normal renal function at 600 mg, po administered as single dose; format: ADME, organism-based; settings: read-out: Activity
# Method in brief: (§1)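 Urine collected at –2 to 0 h predose and at 0–4, 4–8, 8–12, 12–24 and 24–48 h after a single oral dose. Unchanged telbivudine measured by validated HPLC-MS/MS (LLOQ 30 ng/ml, calibration 30–5,000 ng/ml), and amounts were summed cumulatively.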
# [2] = Cmax in human with normal renal function at 600 mg, po administered as single dose; format: ADME, organism-based; parameters: dose 600 mg, route oral; settings: in vivo
# Method in brief: (§2)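 Plasma telbivudine after one oral dose, sampled predose through 48 h and quantified by validated LC-MS/MS (LLOQ 10 ng/ml, transition 243.0→127.1 m/z). Cmax was read directly from the observed concentration-time data.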
# [3] = Cmax in patient with severe renal impairment at 200 mg, po administered as single dose; format: ADME, organism-based; parameters: dose 200 mg, route oral; settings: human, in vivo; method in brief: as §2
# [4] = Initial decline half life in patient with moderate renal impairment at 400 mg, po administered as single dose; format: ADME, organism-based; settings: human, in vivo, read-out: alphat1/2 (converted)
# Method in brief: (§3)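 Half-lives came from noncompartmental analysis of plasma LC-MS/MS concentrations over 48 h after a single oral dose. Terminal and initial-decline t1/2 were calculated as 0.693/k, with each rate constant derived by stripping and linear regression.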
# [5] = AUC (0 to infinity) in patient with end-stage renal disease at 200 mg, po administered as two single doses within 2 hrs of after completion of dialysis separated by 1 week washout period; format: ADME, organism-based; parameters: dose 200 mg, time infinity, route oral; settings: human, plasma
# Method in brief: (§4)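 Single oral telbivudine dose. Heparinized blood was drawn predose and up to 48 h postdose, with extra paired dialyzer samples for predialysis dosing. Plasma was stored at –20°C and assayed by validated HPLC-MS/MS (LLOQ 10 ng/ml, range 10–5,000 ng/ml). Noncompartmental analysis: AUC0-t by linear trapezoidal rule to last measurable concentration; AUC0-∞ = AUC0-t + Ct/kel.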
# [6] = AUC (0 to t) in patient with moderate renal impairment at 400 mg, po administered as single dose; format: ADME, organism-based; settings: human, plasma; method in brief: as §4
# [7] = Elimination half life in patient with end-stage renal disease at 200 mg, po administered as two single doses 2 hrs before dialysis separated by 1 week washout period; format: ADME, organism-based; settings: human, in vivo, read-out: beta t1/2 (converted); method in brief: as §3
# [8] = Elimination half life in patient with moderate renal impairment at 400 mg, po administered as single dose; format: ADME, organism-based; settings: human, in vivo, read-out: beta t1/2 (converted); method in brief: as §3
# [9] = Elimination half life in human with normal renal function at 600 mg, po administered as single dose; format: ADME, organism-based; settings: in vivo, read-out: beta t1/2 (converted); method in brief: as §3
# [10] = Renal clearance in patient with moderate renal impairment at 400 mg, po administered as single dose; format: ADME, organism-based, Kidney; settings: human, in vivo, read-out: CL_renal (converted)
# Method in brief: (§5)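 Renal clearance = Au0-t/AUC0-t, where Au0-t is the cumulative unchanged drug in urine collected over 0–48 h. Plasma and urine were assayed by validated HPLC-MS/MS after a single oral dose.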
# [11] = Mean cumulative urine excretion level in patient with severe renal impairment at 200 mg, po administered as single dose; format: ADME, organism-based; settings: human, read-out: Activity; method in brief: as §1
# [12] = Plasma clearance in patient with end-stage renal disease at 200 mg, po administered as two single doses 2 hrs before dialysis separated by 1 week washout period; format: ADME, organism-based; settings: human
# Method in brief: (§6)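 Apparent total oral plasma clearance (CL/F) = dose/AUC0-∞. AUC was obtained noncompartmentally from plasma LC-MS/MS concentrations sampled up to 48 h after a single oral dose.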
# [13] = Plasma clearance in patient with mild renal impairment at 600 mg, po administered as single dose; format: ADME, organism-based; settings: human; method in brief: as §6
# [14] = Cmax in patient with end-stage renal disease at 200 mg, po administered as two single doses within 2 hrs of after completion of dialysis separated by 1 week washout period; format: ADME, organism-based; parameters: dose 200 mg, route oral; settings: human, in vivo; method in brief: as §2
# Hepatitis B virus [15] = test: Antiviral activity against HBV in HBeAg-positive patient with chronic viral infection assessed as log reduction of serum viral DNA copies/ml at 60 mg/day after 6 to 12 weeks; format: functional
# [16] = Renal clearance in human with normal renal function at 600 mg, po administered as single dose; format: ADME, organism-based, Kidney; settings: in vivo, read-out: CL_renal (converted); method in brief: as §5
# [17] = AUC (0 to infinity) in patient with mild renal impairment at 600 mg, po administered as single dose; format: ADME, organism-based; parameters: dose 600 mg, route oral, time infinity; settings: human, plasma; method in brief: as §4
# [18] = Elimination half life in patient with end-stage renal disease at 200 mg, po administered as two single doses within 2 hrs of after completion of dialysis separated by 1 week washout period; format: ADME, organism-based; settings: human, in vivo, read-out: beta t1/2 (converted); method in brief: as §3
# [19] = Mean cumulative urine excretion level in patient with moderate renal impairment at 400 mg, po administered as single dose; format: ADME, organism-based; settings: human, read-out: Activity; method in brief: as §1
# [20] = AUC (0 to infinity) in patient with severe renal impairment at 200 mg, po administered as single dose; format: ADME, organism-based; parameters: dose 200 mg, route oral, time infinity; settings: human, plasma; method in brief: as §4
# [21] = Tmax in patient with end-stage renal disease at 200 mg, po administered as two single doses 2 hrs before dialysis separated by 1 week washout period; format: ADME, organism-based; settings: human, in vivo
# Method in brief: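 ESRD subjects dosed orally before dialysis, with a 3.5–4 h hemodialysis session starting 2 h post-dose. Blood was drawn predose and at 0.5, 0.75, 1, 2, 3.75–4, 5.5–6, 8, 12, 16, 20, 24, 28, 32, 36 and 48 h. Paired pre/postdialyzer samples were taken at the dialysis time points. Plasma telbivudine by HPLC-MS/MS. Tmax taken directly from the observed data.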
# [22] = Initial decline half life in patient with mild renal impairment at 600 mg, po administered as single dose; format: ADME, organism-based; settings: human, in vivo, read-out: alphat1/2 (converted); method in brief: as §3
# [23] = Elimination half life in patient with mild renal impairment at 600 mg, po administered as single dose; format: ADME, organism-based; settings: human, in vivo, read-out: beta t1/2 (converted); method in brief: as §3
# Hepatitis B virus [24] = test: Antiviral activity against HBV in HBeAg-positive patient with chronic viral infection assessed as log reduction of serum viral DNA copies/ml at 60 mg/day after 4 weeks; format: functional
# [25] = Initial decline half life in patient with severe renal impairment at 200 mg, po administered as single dose; format: ADME, organism-based; settings: human, in vivo, read-out: alphat1/2 (converted); method in brief: as §3
# [26] = Cmax in patient with end-stage renal disease at 200 mg, po administered as two single doses 2 hrs before dialysis separated by 1 week washout period; format: ADME, organism-based; parameters: dose 200 mg, route oral; settings: human, in vivo; method in brief: as §2
# [27] = Tmax in patient with moderate renal impairment at 400 mg, po administered as single dose; format: ADME, organism-based; settings: human, in vivo
# Method in brief: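 Single oral dose. Plasma was frozen at –20°C. Assay by validated HPLC-MS/MS (LLOQ 10 ng/ml, calibration 10–5,000 ng/ml, m/z 243.0→127.1). Tmax was read directly from the concentration-time data, with noncompartmental analysis.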
# HepG2 = test: Metabolic stability in human HepG2 cells assessed as Telbivudine triphosphate half life; format: ADME, cell-based
# [28] = Initial decline half life in patient with end-stage renal disease at 200 mg, po administered as two single doses within 2 hrs of after completion of dialysis separated by 1 week washout period; format: ADME, organism-based; settings: human, in vivo, read-out: alphat1/2 (converted); method in brief: as §3
structure (smiles),measurement,setting,value
Cc1cn([C@@H]2C[C@@H](O)[C@H](CO)O2)c(=O)[nH]c1=O [TELBIVUDINE],dose excreted,[1],31.5%
same,Cmax,[2],3.4 µg/mL
same,Cmax,[3],1.6 µg/mL
same,half-life,[4],3.82 h
same,AUC(0-inf),[5],67.4 µg·h/mL
same,AUC(0-t),[6],30.1 µg·h/mL
same,half-life,[7],35.2 h
same,half-life,[8],31.2 h
same,half-life,[9],20.5 h
same,CL renal,[10],43.3 mL/min
same,dose excreted,[11],8%
same,CL/F,[12],81.7 mL/min
same,CL/F,[13],345 mL/min
same,Cmax,[14],2.1 µg/mL
same,Activity,Hepatitis B virus [15],6 mL⁻¹
same,CL renal,[16],127 mL/min
same,AUC(0-inf),[17],32.5 µg·h/mL
same,half-life,[18],37.9 h
same,dose excreted,[19],19.8%
same,AUC(0-inf),[20],32.5 µg·h/mL
same,Tmax,[21],8 h
same,half-life,[22],3.42 h
same,half-life,[23],26.7 h
same,Activity,Hepatitis B virus [24],3.6 mL⁻¹
same,half-life,[25],4.5 h
same,Cmax,[26],1.2 µg/mL
same,Tmax,[27],4 h
same,t1/2,HepG2,15 h
same,half-life,[28],4.87 h
